From ChEMBL document CHEMBL1123010, “Nucleosides. 133. Synthesis of 5-alkenyl-1-(2-deoxy-2-fluoro-beta-D-arabinofuranosyl)cytosines and related pyrimidine nucleosides as potential antiviral agents” (J Med Chem, 1985)

System: Human alphaherpesvirus 2
Assay: Antiviral activity against herpes simplex type-2 expressed as ED90
Format: functional
Settings: not given
Outline: (§1)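 Plaque reduction in confluent mycoplasma-free Vero cells infected with HSV-1 strain F or HSV-2 strain G (about 100 plaques/well), rocked 1 h, inoculum removed, PBS (pH 7.2) wash. Five or more drug concentrations in maintenance medium with 0.1% pooled human globulin, in replicate.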

| SMILES | ED90 |
| --- | --- |
| C=Cc1cn([C@@H]2O[C@H](CO)[C@@H](O)[C@@H]2F)c(=O)nc1N | 0.59 µM |
| CCc1cn([C@@H]2O[C@H](CO)[C@@H](O)[C@@H]2F)c(=O)nc1N | 4.9 µM |
| C#Cc1cn([C@@H]2O[C@H](CO)[C@@H](O)[C@@H]2F)c(=O)nc1N | 6 µM |
| C#Cc1cn([C@@H]2O[C@H](CO)[C@@H](O)[C@@H]2F)c(=O)[nH]c1=O | 7.9 µM |
| O=c1[nH]c(=O)n([C@H]2C[C@H](O)[C@@H](CO)O2)cc1/C=C/Br [BRIVUDINE] | 17 µM |
| Nc1nc(=O)n([C@@H]2O[C@H](CO)[C@@H](O)[C@@H]2F)cc1/C=C/Br | 4.5 µM |
| CCOC(=O)/C=C/c1cn([C@@H]2O[C@H](CO)[C@@H](O)[C@@H]2F)c(=O)nc1N | >100 µM |
| Nc1nc(=O)n([C@@H]2O[C@H](CO)[C@@H](O)[C@@H]2F)cc1/C=C/C(=O)[O-].[Na+] | >100 µM |

System: P815
Assay: In vitro inhibitory activity against P815/0 cell line
Format: functional
Settings: Mus musculus, read-out: ID50 (the source's name)
Outline: (§2)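 Mouse leukemia cells (L1210/0, P815/0, P815/Ara-C) at 4×10^4 cells/mL in McCoy's 5A with 15% fetal calf serum, nucleoside added as 20-fold concentrate; 96 h at 37 °C in 5% CO2. Cells Coulter-counted, percent growth inhibition and 50% growth-inhibiting concentration calculated.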

| SMILES | IC50 |
| --- | --- |
| C=Cc1cn([C@@H]2O[C@H](CO)[C@@H](O)[C@@H]2F)c(=O)nc1N | 23.8 µM |
| C#Cc1cn([C@@H]2O[C@H](CO)[C@@H](O)[C@@H]2F)c(=O)nc1N | 52.1 µM |
| C#Cc1cn([C@@H]2O[C@H](CO)[C@@H](O)[C@@H]2F)c(=O)[nH]c1=O | 20.4 µM |

System: Human alphaherpesvirus 1
Assay: Effect of compound on thymidine kinase in the herpes simplex type-2 infected cells
Format: functional, Human alphaherpesvirus 2
Settings: not given

| SMILES | Control |
| --- | --- |
| CCOC(=O)/C=C/c1cn([C@@H]2O[C@H](CO)[C@@H](O)[C@@H]2F)c(=O)nc1N | 107% |

System: Human alphaherpesvirus 1
Assay: Antiviral activity against herpes simplex type-1 expressed as ED90
Format: functional
Settings: not given
Outline: as §1

| SMILES | ED90 |
| --- | --- |
| C=Cc1cn([C@@H]2O[C@H](CO)[C@@H](O)[C@@H]2F)c(=O)nc1N | 0.4 µM |
| CCc1cn([C@@H]2O[C@H](CO)[C@@H](O)[C@@H]2F)c(=O)nc1N | 0.57 µM |
| C#Cc1cn([C@@H]2O[C@H](CO)[C@@H](O)[C@@H]2F)c(=O)nc1N | 7.5 µM |
| C#Cc1cn([C@@H]2O[C@H](CO)[C@@H](O)[C@@H]2F)c(=O)[nH]c1=O | 46.6 µM |
| O=c1[nH]c(=O)n([C@H]2C[C@H](O)[C@@H](CO)O2)cc1/C=C/Br [BRIVUDINE] | 0.062 µM |
| Nc1nc(=O)n([C@@H]2O[C@H](CO)[C@@H](O)[C@@H]2F)cc1/C=C/Br | 0.52 µM |
| CCOC(=O)/C=C/c1cn([C@@H]2O[C@H](CO)[C@@H](O)[C@@H]2F)c(=O)nc1N | >100 µM |
| Nc1nc(=O)n([C@@H]2O[C@H](CO)[C@@H](O)[C@@H]2F)cc1/C=C/C(=O)[O-].[Na+] | >100 µM |

System: Human alphaherpesvirus 1 (HSV-1)
Assay: Ratio of ID50/ID90 in HSV-1 infected cells
Format: ADME, organism-based
Settings: human alphaherpesvirus 1, HSV-1 infected cells; read-out: Therapeutic index
Outline: (§3)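 Ratio of two measurements. ID50 came from 3-day growth of rapidly dividing Vero cells, by linear regression. ED90 came from plaque reduction in confluent Vero cells infected with HSV-1 strain F or HSV-2 strain G (about 100 plaques/well). After 1 h adsorption, compounds were added at ≥5 concentrations in medium with 0.1% human globulin. Plaques grew 48 h, then were formalin-fixed, crystal-violet-stained and counted; regression was against log concentration.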

| SMILES | selectivity ratio |
| --- | --- |
| C=Cc1cn([C@@H]2O[C@H](CO)[C@@H](O)[C@@H]2F)c(=O)nc1N | 103 |
| CCc1cn([C@@H]2O[C@H](CO)[C@@H](O)[C@@H]2F)c(=O)nc1N | 251 |
| C#Cc1cn([C@@H]2O[C@H](CO)[C@@H](O)[C@@H]2F)c(=O)nc1N | 4 |
| C#Cc1cn([C@@H]2O[C@H](CO)[C@@H](O)[C@@H]2F)c(=O)[nH]c1=O | 1.3 |
| O=c1[nH]c(=O)n([C@H]2C[C@H](O)[C@@H](CO)O2)cc1/C=C/Br [BRIVUDINE] | 3080 |

Target: T1, Thymidine kinase (Human herpesvirus 2) (UniProt Q6L709)
T1 sequence (whole entry): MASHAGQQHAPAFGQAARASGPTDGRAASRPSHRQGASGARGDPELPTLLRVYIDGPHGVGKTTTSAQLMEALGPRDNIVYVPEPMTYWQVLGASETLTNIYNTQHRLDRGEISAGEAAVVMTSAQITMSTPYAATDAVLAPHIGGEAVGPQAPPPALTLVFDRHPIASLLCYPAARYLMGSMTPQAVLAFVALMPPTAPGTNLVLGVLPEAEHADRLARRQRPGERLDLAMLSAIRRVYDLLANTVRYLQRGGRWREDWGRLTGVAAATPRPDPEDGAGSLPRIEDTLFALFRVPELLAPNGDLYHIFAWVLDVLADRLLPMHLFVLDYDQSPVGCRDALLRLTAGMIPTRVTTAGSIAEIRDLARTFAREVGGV
Assay: Effect on thymidine kinase in the herpes simplex type-2 infected cells
Format: functional
Set-up: concentration or dose not given beside the values
Settings: not given

| SMILES | Control |
| --- | --- |
| C=Cc1cn([C@@H]2O[C@H](CO)[C@@H](O)[C@@H]2F)c(=O)nc1N | 111% |
| CCc1cn([C@@H]2O[C@H](CO)[C@@H](O)[C@@H]2F)c(=O)nc1N | 101% |
| C#Cc1cn([C@@H]2O[C@H](CO)[C@@H](O)[C@@H]2F)c(=O)nc1N | 86.3% |
| C#Cc1cn([C@@H]2O[C@H](CO)[C@@H](O)[C@@H]2F)c(=O)[nH]c1=O | 90.8% |
| O=c1[nH]c(=O)n([C@H]2C[C@H](O)[C@@H](CO)O2)cc1/C=C/Br [BRIVUDINE] | 110% |
| Nc1nc(=O)n([C@@H]2O[C@H](CO)[C@@H](O)[C@@H]2F)cc1/C=C/Br | 104% |
| Nc1nc(=O)n([C@@H]2O[C@H](CO)[C@@H](O)[C@@H]2F)cc1/C=C/C(=O)[O-].[Na+] | 111% |

System: Human alphaherpesvirus 2
Assay: Antiviral activity against herpes simplex type-2 expressed as ED50
Format: functional
Settings: read-out: ED50 (the source's name)
Outline: as §1

| SMILES | EC50 |
| --- | --- |
| C=Cc1cn([C@@H]2O[C@H](CO)[C@@H](O)[C@@H]2F)c(=O)nc1N | 0.062 µM |
| CCc1cn([C@@H]2O[C@H](CO)[C@@H](O)[C@@H]2F)c(=O)nc1N | 0.32 µM |
| C#Cc1cn([C@@H]2O[C@H](CO)[C@@H](O)[C@@H]2F)c(=O)nc1N | 0.64 µM |
| C#Cc1cn([C@@H]2O[C@H](CO)[C@@H](O)[C@@H]2F)c(=O)[nH]c1=O | 3 µM |
| O=c1[nH]c(=O)n([C@H]2C[C@H](O)[C@@H](CO)O2)cc1/C=C/Br [BRIVUDINE] | 0.23 µM |
| Nc1nc(=O)n([C@@H]2O[C@H](CO)[C@@H](O)[C@@H]2F)cc1/C=C/Br | 0.037 µM |
| CCOC(=O)/C=C/c1cn([C@@H]2O[C@H](CO)[C@@H](O)[C@@H]2F)c(=O)nc1N | > 100 µM |
| Nc1nc(=O)n([C@@H]2O[C@H](CO)[C@@H](O)[C@@H]2F)cc1/C=C/C(=O)[O-].[Na+] | > 100 µM |

System: Human alphaherpesvirus 2 (HSV-2)
Assay: Ratio of ID50/ID90 in HSV-2 infected cells
Format: ADME, organism-based
Settings: human alphaherpesvirus 2, HSV-2 infected cells; read-out: Therapeutic index
Outline: as §3

| SMILES | selectivity ratio |
| --- | --- |
| C=Cc1cn([C@@H]2O[C@H](CO)[C@@H](O)[C@@H]2F)c(=O)nc1N | 70 |
| CCc1cn([C@@H]2O[C@H](CO)[C@@H](O)[C@@H]2F)c(=O)nc1N | 29 |
| C#Cc1cn([C@@H]2O[C@H](CO)[C@@H](O)[C@@H]2F)c(=O)nc1N | 5 |
| C#Cc1cn([C@@H]2O[C@H](CO)[C@@H](O)[C@@H]2F)c(=O)[nH]c1=O | 8 |
| O=c1[nH]c(=O)n([C@H]2C[C@H](O)[C@@H](CO)O2)cc1/C=C/Br [BRIVUDINE] | 11 |

System: Vero
Assay: Cytotoxic activity against vero cells was evaluated.
Format: functional
Settings: Chlorocebus sabaeus, read-out: ID50 (the source's name)
Outline: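 Drug toxicity measured in rapidly dividing Vero cells over 3 days; 50% inhibitory dose (ID50) derived by linear regression analysis.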

| SMILES | IC50 |
| --- | --- |
| C=Cc1cn([C@@H]2O[C@H](CO)[C@@H](O)[C@@H]2F)c(=O)nc1N | 41 µM |
| CCc1cn([C@@H]2O[C@H](CO)[C@@H](O)[C@@H]2F)c(=O)nc1N | 143 µM |
| C#Cc1cn([C@@H]2O[C@H](CO)[C@@H](O)[C@@H]2F)c(=O)nc1N | 30 µM |
| C#Cc1cn([C@@H]2O[C@H](CO)[C@@H](O)[C@@H]2F)c(=O)[nH]c1=O | 62 µM |
| O=c1[nH]c(=O)n([C@H]2C[C@H](O)[C@@H](CO)O2)cc1/C=C/Br [BRIVUDINE] | 191 µM |
| Nc1nc(=O)n([C@@H]2O[C@H](CO)[C@@H](O)[C@@H]2F)cc1/C=C/Br | 23 µM |
| CCOC(=O)/C=C/c1cn([C@@H]2O[C@H](CO)[C@@H](O)[C@@H]2F)c(=O)nc1N | 126 µM |
| Nc1nc(=O)n([C@@H]2O[C@H](CO)[C@@H](O)[C@@H]2F)cc1/C=C/C(=O)[O-].[Na+] | > 200 µM |

System: Human alphaherpesvirus 1
Assay: Antiviral activity against herpes simplex type-1 expressed as ED50
Format: functional
Settings: read-out: ED50 (the source's name)
Outline: as §1

| SMILES | EC50 |
| --- | --- |
| C=Cc1cn([C@@H]2O[C@H](CO)[C@@H](O)[C@@H]2F)c(=O)nc1N | 0.025 µM |
| CCc1cn([C@@H]2O[C@H](CO)[C@@H](O)[C@@H]2F)c(=O)nc1N | 0.035 µM |
| C#Cc1cn([C@@H]2O[C@H](CO)[C@@H](O)[C@@H]2F)c(=O)nc1N | 2.1 µM |
| C#Cc1cn([C@@H]2O[C@H](CO)[C@@H](O)[C@@H]2F)c(=O)[nH]c1=O | 1.9 µM |
| O=c1[nH]c(=O)n([C@H]2C[C@H](O)[C@@H](CO)O2)cc1/C=C/Br [BRIVUDINE] | 0.019 µM |
| Nc1nc(=O)n([C@@H]2O[C@H](CO)[C@@H](O)[C@@H]2F)cc1/C=C/Br | 0.068 µM |
| CCOC(=O)/C=C/c1cn([C@@H]2O[C@H](CO)[C@@H](O)[C@@H]2F)c(=O)nc1N | > 100 µM |
| Nc1nc(=O)n([C@@H]2O[C@H](CO)[C@@H](O)[C@@H]2F)cc1/C=C/C(=O)[O-].[Na+] | > 100 µM |

System: not listed separately
Assay: Ratio of ID50/ID90 in HSV-1
Format: functional
Settings: not given

| SMILES | Therapeutic index |
| --- | --- |
| Nc1nc(=O)n([C@@H]2O[C@H](CO)[C@@H](O)[C@@H]2F)cc1/C=C/Br | 44 |

System: P815
Assay: In vitro inhibitory activity against P815/ara-C cell line
Format: functional
Settings: Mus musculus, read-out: ID50 (the source's name)
Outline: as §2

| SMILES | IC50 |
| --- | --- |
| C=Cc1cn([C@@H]2O[C@H](CO)[C@@H](O)[C@@H]2F)c(=O)nc1N | > 300 µM |
| C#Cc1cn([C@@H]2O[C@H](CO)[C@@H](O)[C@@H]2F)c(=O)nc1N | > 300 µM |
| C#Cc1cn([C@@H]2O[C@H](CO)[C@@H](O)[C@@H]2F)c(=O)[nH]c1=O | 84.7 µM |

System: not listed separately
Assay: Ratio of ID50/ID90 in HSV-2
Format: functional
Settings: not given

| SMILES | Therapeutic index |
| --- | --- |
| Nc1nc(=O)n([C@@H]2O[C@H](CO)[C@@H](O)[C@@H]2F)cc1/C=C/Br | 5 |

System: L1210
Assay: In vitro inhibitory activity against L1212/0 cell line
Format: functional
Settings: Mus musculus, read-out: ID50 (the source's name)
Outline: as §2

| SMILES | IC50 |
| --- | --- |
| C=Cc1cn([C@@H]2O[C@H](CO)[C@@H](O)[C@@H]2F)c(=O)nc1N | 10.7 µM |
| C#Cc1cn([C@@H]2O[C@H](CO)[C@@H](O)[C@@H]2F)c(=O)nc1N | 10.1 µM |
| C#Cc1cn([C@@H]2O[C@H](CO)[C@@H](O)[C@@H]2F)c(=O)[nH]c1=O | 23.5 µM |
